Sampled rows, rich in hits. Any-hit rate of the full collection: about 3.1%.
HIV Env fusion = inhibitors of HIV-1 Env-driven cell-cell fusion, primary screen, HeLa-JRFL effector, CEM21 target cells, luciferase. AID 651610, 2012. actives 1.1% (n = 360,000). inhibition, % at 12.3 µM;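 active means mean replicate inhibition score of at least 50 and every replicate individually at or above 50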;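 further: 0% = plate neutral controls and 100% = maraviroc near 300 nM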
PGC1a acetyl inh = inhibitors of PGC1a acetylation signal, primary screen, cell-based, U2OS, AlphaScreen, inhibitor mode; actives 0.17% (n = 350,000); AID 651687, 2012; inhibition, % at 15.6 µM; AlphaScreen anti-acetyl-lysine; with virally co-expressed GCN5 acetyltransferase;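 active means every replicate shows inhibition of at least 40%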;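 further: 0% = neutral control wells and 100% = positive control wells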
FGF22 binding-1 = binders of human FGF22 protein, primary screen, FGF22 synaptogenesis inhibitor project, biophysical, thermal shift, single point. Fibroblast growth factor 22 (Homo sapiens), Q9HCT0. recombinant FGF22 thermal shift, SYPRO orange fluorescence; percent of sucrose octasulfate shift, DMSO zero. activity (Tm shift, normalised), % at 9.99 µM. actives 1.5% (n = 340,000);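 active means mean Tm shift, scaled 0 neutral to 100 positive control, at about 1.3% or above, every replicate too, limit read from the data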
Target sequence (Q9HCT0 whole entry, looked up): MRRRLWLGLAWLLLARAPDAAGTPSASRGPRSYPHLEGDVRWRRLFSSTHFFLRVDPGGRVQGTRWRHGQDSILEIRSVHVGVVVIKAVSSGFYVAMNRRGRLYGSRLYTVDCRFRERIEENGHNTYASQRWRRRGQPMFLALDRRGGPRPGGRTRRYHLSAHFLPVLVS
FN deposition inh = inhibitors of fibronectin matrix deposition, primary screen, AH1F cells, Alexa488-fibronectin fluorescence, plate reader | AH1F fibroblasts, overnight | inhibition, % at 12.6 µM | actives 0.086% (n = 350,000) | AID 743247, 2014;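 active means mean inhibition across replicates of 30% or more, regardless of how many single replicates reach that level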;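 further: positive control wells lacked labelled fibronectin entirely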
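Material: AH1F fibroblasts assembling fluorescent fibronectin matrix; amount: 10000 AH1F cells/well; medium: DMEM, 2% serum; reagent: Alexa488-fibronectin, 24 nM final in well; dosing: single compound dose, delivered by pin transfer; incubation: 1 h adhesion, overnight exposure; detection: fluorescence after three HBSS washes, excitation 485 nm, emission 525 nm; measure: fibronectin deposition inhibition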
EWS-Fli inh = EWS/Fli-driven NR0B1 reporter inhibitors, primary screen, A673 cells, NR0B1 luciferase, luminescence, MLPCN library; viability-normalised; inhibition, % at 12.6 µM; actives 0.67% (n = 350,000); AID 651661, 2012;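 active means mean inhibition of at least 50% after viability correction, with every replicate also passing that limit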;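 further: firefly luciferase signal divided by Alamar Blue viability fluorescence both relative to DMSO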
PAX8 inh HTS = inhibitors of PAX8-driven TPO luciferase reporter, primary screen, RMG-I cells, single concentration; SteadyGlo, 24 h; inhibition, % at 12.6 µM; actives 1.2% (n = 360,000);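 active means mean replicate inhibition at least 60% with every replicate also reaching 60%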;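 further: luciferase light reporting Pax8 driven TPO promoter activity; plate controls were median of neutral control wells for no effect and mitoxantrone controls for full effect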
FGF22 binding-2 = binders of human FGF22 protein, dose response, FGF22 synaptogenesis inhibitor project, biophysical, thermal shift, cherry-pick retest. recombinant FGF22 thermal shift, SYPRO orange fluorescence. thermal shift activity, °C (ΔTm) at 38 µM. actives 2% (n = 1,000). shares compounds with FGF22 binding-1. AID 720646, 2013;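 active means fitted rise in melting shift crosses a set limit at or below the top valid dose tested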
TSA no protein = compound-only thermal shift signal without protein, dose response, artefact control for FGF22 binder project, biochemical, cherry-picked samples, RT-PCR instrument. shares compounds with FGF22 binding-1. compound-only SYPRO orange thermal shift counter-screen, no protein. AC50, µM (highest dose often 38 µM). actives 2% (n = 1,000);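 active means rising signal whose fitted curve reaches the 0.54 level within the top valid dose, showing a melting point, actives reach about 13 µM in these data; inactive means the rest, including activity in the opposite direction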; further: value is where the raw curve crosses a fixed level and not half-maximal
* hit, by the source's call; i = inactive; ? = inconclusive; nt = no result given; [ ] = dose if it differs, or a comment.

SMILES | HIV Env fusion | PGC1a acetyl inh | FGF22 binding-1 | FN deposition inh | EWS-Fli inh | PAX8 inh HTS | FGF22 binding-2 | TSA no protein
O=C(NCC[C@@H]1CC[C@@H](NS(=O)(=O)c2ccccc2)[C@@H](CO)O1)c1ccc2c(c1)OCO2 | 8[16.7 µM] | 1 | 1.4* | nt | 12 | -1 | -0.1[42 µM] | i
C[C@H](NC(=O)C[C@@H]1CC[C@@H]2[C@H](COC[C@@H](O)CN2C(=O)Nc2cccc(Cl)c2)O1)c1ccccc1 | 10[16.7 µM] | 5 | 1.5* | 1 | -19 | -2 | -0.005 | i
Cc1cc(C)cc(N(CC(=O)O)S(=O)(=O)c2c(C)noc2C)c1 | nt | 0 | 0 | nt | 13 | nt | nt | nt
COc1ccc(CC(=O)N2CCCC(C)C2)cc1 (stereo unspecified) | -26 | -8 | nt | -1 | nt | -12 | nt | nt
CCOc1ccc(N/C(SCc2cccc([N+](=O)[O-])c2)=C(/C#N)C(N)=O)cc1 | 15 | -34 | 0 | -5 | -4 | -10 | nt | nt
Cc1ccc(NC(=O)CCNC(=O)c2ccc([N+](=O)[O-])cc2)cc1S(=O)(=O)N(C)C | 20 | -2 | 0 | -1 | 11 | 7 | nt | nt
CCC(=O)N(C)C[C@H]1Oc2cc(C#CCN(C)C)ccc2S(=O)(=O)N([C@H](C)CO)C[C@@H]1C | -23[16.7 µM] | 0 | 0 | -2 | 3 | nt | nt | nt
COc1ccc2c3c(n(C)c2c1)[C@H](CO)N(C(=O)NC(C)C)CC31CCN(C(C)=O)CC1 | nt | 7 | nt | nt | 0 | nt | nt | nt
Cc1ccc2c(c1)c(CC(=O)Nc1ccc(C)c(F)c1)c(C(=O)O)n2C | nt | 6 | 1.6* | nt | -2 | nt | 0.16 | i
O=C(CSCc1ccc(Cl)cc1)Nc1cc([N+](=O)[O-])ccc1O | 8 | 0 | nt | 10 | 15 | 2 | nt | nt
COc1ccc(NC(=O)Nc2ccc3c(c2)[C@H]2C[C@H](CC(=O)N(C)C)O[C@H](CO)[C@H]2O3)cc1 | nt | -2 | 0 | -5 | -2 | nt | nt | nt
O=C(C(c1ccccc1)N1CCOCC1)N1CCOCC1 (stereo unspecified) | nt | 5 | nt | nt | nt | nt | nt | nt
CC(=O)N(C)C[C@H]1Oc2cc(C3=CCCCC3)ccc2S(=O)(=O)N([C@@H](C)CO)C[C@@H]1C | 7[16.7 µM] | -16 | nt | nt | -11 | nt | nt | nt
CN1[C@H](C(=O)N2CCCCC2)[C@@H](CO)[C@@H]2Cn3c(ccc(/C=C/c4ccccc4)c3=O)[C@@H]21 | nt | nt | 0 | nt | 8 | 1 | nt | nt
COc1ccc2nc(C)cc(Nc3ccc(C)cc3)c2c1 | 23 | 0 | 0 | 5 | -17 | -5 | nt | nt
CO[C@H]1CN(C)C(=O)c2cc(NC(=O)c3ccccc3F)ccc2OC[C@@H](C)N(C)C[C@@H]1C | 0[16.7 µM] | -2 | 0 | -7 | -12 | 5 | nt | nt
COc1cc(C(=O)N/N=C(\C)c2ccccn2)cc(OC)c1OC | -17 | nt | 1 | -1 | nt | -2 | nt | nt
C[C@H]1CN([C@@H](C)CO)S(=O)(=O)c2ccc(C#Cc3ccncc3)cc2O[C@H]1CN(C)C(=O)Nc1ccc2c(c1)OCO2 | nt | -1 | 1.4* | nt | 0 | 65* | -0.24 | i
Cc1ccc(NC(=O)CN2C(=O)NC(Cc3c[nH]c4ccccc34)C2=O)cc1 (stereo unspecified) | nt | -5 | 1.7* | -9 | 21 | 16 | -0.52 | i
Fc1ccc(CNc2ccn3nc(-c4ccccc4)cc3n2)cc1 | -63 | nt | 0 | -4 | -97 | -174 | nt | nt
O=C(N[C@H]1CC[C@@H](CCNS(=O)(=O)c2ccc(F)cc2)O[C@H]1CO)c1ccccn1 | -1[16.7 µM] | 8 | 1.4* | nt | 4 | -22 | 0.003[42 µM] | i
COc1ccc(NC(=O)N(C)C[C@@H]2Oc3ccc(NS(=O)(=O)c4ccc(OC)cc4)cc3CC(=O)N([C@H](C)CO)C[C@@H]2C)cc1 | -9[16.7 µM] | 6 | 7.6* | nt | -2 | -1 | -0.035 | i
COc1cccc(N2CCN(C(=O)c3ccc(CS(=O)c4ccccc4C)o3)CC2)c1 (stereo unspecified) | -459 | nt | 0 | -15 | 58* | ? | nt | nt
CC(=O)Nc1ccc(S(=O)(=O)Nc2nc3ccccc3nc2Nc2cccc(S(N)(=O)=O)c2)cc1 | 0 | -4 | 2.0* | 12 | 3 | -4 | 0.011 | i
C[C@@H]1CN([C@H](C)CO)S(=O)(=O)c2ccc(-c3ccc(C#N)cc3)cc2O[C@@H]1CN(C)C(=O)CN(C)C | 4[16.7 µM] | 6 | 0 | -7 | 0 | nt | nt | nt
SMILES | HIV Env fusion | PGC1a acetyl inh | FGF22 binding-1 | FN deposition inh | EWS-Fli inh | PAX8 inh HTS | FGF22 binding-2 | TSA no protein
CCCCNC(=O)c1onc(CSc2ccc(C(C)C)cc2)c1C(=O)O | nt | -21 | 1.5* | 20 | 1 | 13 | -0.034 | i
COc1ccc(Br)cc1/C(C)=N/NC1=NCCN1 | nt | 5 | nt | nt | nt | nt | nt | nt
CCOc1ccc(C2OC(=O)Cc3cc(OC)c(OC)cc32)cc1 (stereo unspecified) | nt | 8 | 14* | nt | 12 | nt | 0.097 | i
O=C(Nc1ccccc1)N1C[C@H]2[C@@H](c3ccccc31)[C@@H](CO)N2C(=O)c1ccncc1 | nt | 2 | 1.4* | nt | -23 | -54 | -0.096[42 µM] | i
CC(C)NC(=O)Nc1ccc2c(c1)CC(=O)N([C@H](C)CO)C[C@H](C)[C@H](CN(C)C(=O)Nc1ccc(F)cc1)O2 | 20[16.7 µM] | 0 | nt | -5 | 2 | 7 | nt | nt
O=C(C[C@@H]1C=C[C@@H](NC(=O)c2ccccc2)[C@@H](CO)O1)NCCc1ccncc1 | -11[16.7 µM] | 0 | 0 | 8 | -7 | -1 | nt | nt
O=C(C[C@@H]1CC[C@@H]2[C@H](COC[C@@H](O)CN2C(=O)Nc2cccc(Cl)c2)O1)NCC1CCCCC1 | nt | 9 | 14* | -1 | -13 | 1 | 0.033 | i
COc1cc(Nc2c3c(nc4ccccc24)CCCC3)cc(OC)c1OC | 30 | -14 | 0 | 1 | 22 | 0 | nt | nt

Source: PubChem
